From PMC8929358 (Pharmacology Research & Perspectives, 2021)

Tests used:
[1] = type: in vivo, rat; conditions: oral 100 mg/kg
Method in brief: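 In Sprague Dawley rats given 100 mg/kg [14C]-labelled compound (100 μCi/kg) orally in 0.2% HPMC, heparinized blood was taken by cardiac puncture at 2–168 h. Plasma was precipitated with MeOH/ACN (50:50), dried under N2 and reconstituted. Urine (0–6, 6–24 h) and feces (0–12, 12–24, 24–48 h) were pooled and stored at −80°C. Analysis used accurate-mass LC-MS with offline radiodetection.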

[2] = biological target: T1, UGT1A4 (Homo sapiens, UniProt P22310); assay: Glucuronidation of opicapone by recombinant UGT1A4; type: in vitro ADME; conditions: 20 μM opicapone; incubation period of 60 min
T1 sequence (P22310 29-534): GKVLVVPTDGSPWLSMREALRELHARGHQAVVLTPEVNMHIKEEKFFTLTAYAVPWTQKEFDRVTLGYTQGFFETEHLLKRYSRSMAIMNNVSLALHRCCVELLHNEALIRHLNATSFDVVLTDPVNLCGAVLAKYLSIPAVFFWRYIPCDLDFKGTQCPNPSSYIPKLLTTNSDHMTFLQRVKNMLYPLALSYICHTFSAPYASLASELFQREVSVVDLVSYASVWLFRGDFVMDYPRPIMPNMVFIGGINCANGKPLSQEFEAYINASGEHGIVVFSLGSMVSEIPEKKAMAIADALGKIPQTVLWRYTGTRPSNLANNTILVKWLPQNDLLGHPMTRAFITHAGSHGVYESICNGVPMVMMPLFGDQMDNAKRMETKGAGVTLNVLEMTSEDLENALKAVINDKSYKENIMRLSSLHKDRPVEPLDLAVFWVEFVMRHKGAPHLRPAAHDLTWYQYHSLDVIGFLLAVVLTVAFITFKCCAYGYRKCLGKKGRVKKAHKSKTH

[3] = biological target: T2, UGT1A6 (Homo sapiens, UniProt P19224); assay: Glucuronidation of opicapone by recombinant UGT1A6; type: in vitro ADME
T2 sequence (P19224 27-532): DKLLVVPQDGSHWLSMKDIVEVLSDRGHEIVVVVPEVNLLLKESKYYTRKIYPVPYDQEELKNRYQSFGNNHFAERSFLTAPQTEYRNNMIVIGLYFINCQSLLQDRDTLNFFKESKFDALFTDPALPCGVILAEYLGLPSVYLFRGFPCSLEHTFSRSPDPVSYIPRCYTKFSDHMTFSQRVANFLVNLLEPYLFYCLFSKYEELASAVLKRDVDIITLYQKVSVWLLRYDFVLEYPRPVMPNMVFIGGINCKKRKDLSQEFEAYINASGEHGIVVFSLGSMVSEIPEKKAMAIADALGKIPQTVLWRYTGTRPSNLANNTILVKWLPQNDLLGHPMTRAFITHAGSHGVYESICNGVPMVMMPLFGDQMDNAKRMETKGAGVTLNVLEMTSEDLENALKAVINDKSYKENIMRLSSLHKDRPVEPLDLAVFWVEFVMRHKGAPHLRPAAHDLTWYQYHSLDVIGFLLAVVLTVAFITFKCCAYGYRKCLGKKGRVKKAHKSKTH

[4] = biological target: T3, UGT 2B4 (Homo sapiens, UniProt P06133); assay: Glucuronidation of opicapone by recombinant UGT2B4; type: in vitro ADME; conditions: 20 μM opicapone; incubation period of 60 min
T3 sequence (P06133 24-528): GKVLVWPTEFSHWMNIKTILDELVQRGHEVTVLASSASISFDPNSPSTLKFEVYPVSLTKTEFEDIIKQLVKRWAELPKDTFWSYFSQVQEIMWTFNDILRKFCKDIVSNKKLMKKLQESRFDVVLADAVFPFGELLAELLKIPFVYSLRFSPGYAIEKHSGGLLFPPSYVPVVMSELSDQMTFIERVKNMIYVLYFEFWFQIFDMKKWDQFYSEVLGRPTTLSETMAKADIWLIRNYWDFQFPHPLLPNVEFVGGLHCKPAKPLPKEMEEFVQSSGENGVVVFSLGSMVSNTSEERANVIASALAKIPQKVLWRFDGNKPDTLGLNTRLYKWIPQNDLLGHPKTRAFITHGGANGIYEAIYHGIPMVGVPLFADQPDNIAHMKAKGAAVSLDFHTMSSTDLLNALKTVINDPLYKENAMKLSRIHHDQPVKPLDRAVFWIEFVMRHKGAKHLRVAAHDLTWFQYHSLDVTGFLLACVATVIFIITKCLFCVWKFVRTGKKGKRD

[5] = biological target: T4, UGT 2B15 (Homo sapiens, UniProt P54855); assay: Glucuronidation of opicapone by recombinant UGT2B15; type: in vitro ADME; conditions: 20 μM opicapone
T4 sequence (P54855 24-530): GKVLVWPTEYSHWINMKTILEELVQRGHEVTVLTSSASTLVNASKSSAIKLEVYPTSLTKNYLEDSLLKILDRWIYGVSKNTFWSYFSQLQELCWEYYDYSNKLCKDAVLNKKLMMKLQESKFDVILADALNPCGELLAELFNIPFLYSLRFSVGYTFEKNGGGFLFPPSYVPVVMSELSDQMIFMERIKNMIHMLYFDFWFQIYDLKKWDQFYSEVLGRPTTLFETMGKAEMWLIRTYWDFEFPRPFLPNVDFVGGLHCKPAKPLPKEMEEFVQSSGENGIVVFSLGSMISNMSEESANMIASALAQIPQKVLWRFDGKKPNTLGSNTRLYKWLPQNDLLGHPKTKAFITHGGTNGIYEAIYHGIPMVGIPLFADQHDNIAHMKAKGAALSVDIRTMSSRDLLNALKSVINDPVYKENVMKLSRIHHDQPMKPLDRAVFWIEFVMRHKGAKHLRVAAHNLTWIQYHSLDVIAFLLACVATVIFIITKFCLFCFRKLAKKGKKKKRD

[6] = healthy subjects; oral; cited from earlier work
[7] = low solubility compound; ref unpublished information; cited from earlier work

Plasma, % of total AUC0–168 h of drug-related radioactivity ([1]; ND = not detected): 15.1%
Time of peak of unchanged opicapone in plasma ([1]; earliest time point analyzed): 2 h
Feces, % of administered dose ([1]; feces pools 0–48 h, ND = not detected): 6.25%
Urine, % of administered dose ([1]; urine pools 0–24 h, ND = not detected, 100 mg/kg): 0.1%
Metabolite formation (screening) [2]: No metabolite formation was detected
Formation of BIA 9-1106 (screening) ([3]; 20 μM opicapone): little amounts
Glucuronidation kinetics (form of the rate curve) ([3]; opicapone 1 to 250 μM): linear
Metabolite formation (screening) [4]: No metabolite formation was detected
Formation of BIA 9-1106 (screening) [5]: little amounts
SMILES: Cc1c(Cl)c(C)[n+]([O-])c(Cl)c1-c1noc(-c2cc(O)c(O)c([N+](=O)[O-])c2)n1 [opicapone, 2,5‐dichloro‐3‐(5‐(3,4‐dihydroxy‐5‐nitrophenyl)‐1,2,4‐oxadiazol‐3‐yl)‐4,6‐dimethylpyridine 1‐oxide]
Apparent terminal elimination half-life (t1/2) [6]: 48 to 192 min
Biopharmaceutics Classification System class [7]: class II
